Several values for one entry are separate records, joined by “and”; a condition that tells them apart may be missing. Identical values can stand only once.
Key:
Type in all cases: functional, Rattus norvegicus, Hippocampus
[1] = Inability to reverse inhibitory effect of D-threo-1-phenyl-2-decanoylamino-3-morpholino-1-propanol(PDMP) on accelerated axonal growth of hippocampal neurons, number of axonal branch points/ cell at 51 hour (P value)
Outline: (§1)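 Rat (E18 Wistar) hippocampal neurons cultured at low density over glia in serum-free N2 MEM. Treated at 48 h with bFGF 1 ng/mL, PDMP 50 μM final (Hepes stock) and with or without analogue 5 μM from ethanol (≤1% final). Axonal branch points/cell counted by phase contrast after glutaraldehyde fixation at 51 h and normalized to 48 h. Mean ± SEM of three cultures, 50 cells × two cover slips; p values vs bFGF or bFGF+PDMP.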

[2] = Evaluation for reversing the inhibitory effects of Fumonisin B1(FB1) on accelerated axonal growth of hippocampal neurons.
Outline: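 E18 Wistar rat hippocampal neurons, trypsin-dissociated and plated at low density on poly-L-lysine cover slips over a glial monolayer in serum-free N2 MEM. At 48 h: bFGF 1 ng/mL plus FB1 10 μM (Hepes stock) with or without analogue 5 μM (ethanol, ≤1% final). At 51 h, fixed in glutaraldehyde and axonal branch points/cell counted by phase contrast. Values normalized to 48 h; mean ± SEM of three cultures, 50 cells per cover slip, two cover slips per treatment; p values reported.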

[3] = Inability to reverse inhibitory effect of D-threo-1-phenyl-2-decanoylamino-3-morpholino-1-propanol(PDMP) on accelerated axonal growth of hippocampal neurons (P value); outline: as §1

## CCCCCCC/C=C/[C@@H](F)[C@H](CO)NC(=O)CCCCC
[1]
  No. of axonal points: 1.12
[2]
  No. of axonal points: 1.39

## CCCCCCC/C=C/[C@H](F)[C@H](CO)NC(=O)CCCCC
[1]
  No. of axonal points: 1.16
[2]
  No. of axonal points: 1.29

## CCCCCC(=O)N[C@@H](CO)[C@H](O)/C=C/c1ccc(C)cc1
[2]
  No. of axonal points: 1.46

## CCCCCc1ccc(/C=C/[C@@H](O)[C@H](CO)NC(C)=O)cc1
[2]
  No. of axonal points: 1.67

## CCCCCC(=O)N[C@@H](CO)[C@H](O)/C=C/c1ccc(F)cc1
[2]
  No. of axonal points: 1.5

## CCCCCCCCCCCCC/C=C/[C@@H](O)[C@H](CO)NC(=O)CCCCCNc1ccc([N+](=O)[O-])c2nonc12
[1]
  No. of axonal points: 0.86 and 1.08
[2]
  No. of axonal points: <1.66 and 1.46

## CCCCCCCCCCCCC/C=C/[C@H](O)[C@H](CO)NC(=O)CCCCCNc1ccc([N+](=O)[O-])c2nonc12
[3]
  No. of axonal points: 0.94
[1]
  No. of axonal points: 1.06
[2]
  No. of axonal points: <1.01 and <1.06

## CCCCCC(=O)N[C@@H](CO)[C@H](O)/C=C/c1ccc(OC)cc1
[2]
  No. of axonal points: 1.35

## CCCCCC(=O)N[C@@H](CO)[C@H](O)/C=C/c1cccs1
[1]
  No. of axonal points: 1.04
[2]
  No. of axonal points: 1.38

## CCCCCc1ccc(/C=C/[C@@H](O)[C@H](CO)NC(=O)CCC)cc1
[2]
  No. of axonal points: 1.83

## CCCCCC(=O)N[C@@H](CO)[C@H](O)/C=C/c1ccc(CCCCC)cc1
[2]
  No. of axonal points: 1.54

## CCCCCCC/C=C/[C@@H](O)[C@H](CO)NC(=O)CCCCC
[2]
  No. of axonal points: 1.43

## CCCCCCC/C=C/[C@H](O)[C@H](CO)NC(=O)CCCCC
[2]
  No. of axonal points: 1.11

## CCCCCC(=O)N[C@@H](CO)[C@H](O)/C=C/c1ccccc1
[1]
  No. of axonal points: 0.92
[2]
  No. of axonal points: 2.09

Reference: ChEMBL document CHEMBL1133505, “Synthesis and biological evaluation of ceramide analogues with substituted aromatic rings or an allylic fluoride in the sphingoid moiety” (2000)
